System: MS2 coat protein
Experiment: apparent Kd, MS2 coat protein; higher = weaker binding; RNA-MaP array; FMN 200 µM where present
Procedure, shortened: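 On Illumina sequencing-chip clusters, designs were transcribed by stalled E. coli RNA polymerase and titrated with SNAP-549-labelled MS2 coat protein (0.7 or 1.5 nM, doubling to 3 µM), without and then with constant ligand, in 100 mM Tris-HCl pH 7.5, 80 mM KCl, 4 mM MgCl2, BSA, DTT, yeast tRNA and Tween-20. Apparent Kd is the median of filtered per-cluster curve fits to green signal normalised to red-channel RNA signal and control-cluster median Fmax.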

[1] = designed as: OFF switch for flavin mononucleotide, no ligand
[2] = ligand present: flavin mononucleotide, designed as: OFF switch for flavin mononucleotide
[3] = designed as: ON switch for flavin mononucleotide, no ligand
[4] = ligand present: flavin mononucleotide, designed as: ON switch for flavin mononucleotide

Sequence | apparent Kd [1] [nM] | apparent Kd [2] [nM] | apparent Kd [3] [nM] | apparent Kd [4] [nM]
UUUUAACAUGAGGAUCACCCAUGUGAGGAUAUCGAAAUUUAUAUUAAUAUUAAUAAUUCGAGAAGGCACAUUUU | 142 | 137 | – | –
CGUACACAUGAGGAUCACCCAUGUCAGAUUUGGUCAGGAUAUGGGCGGCAUCCGCUAUAGCCAGAAGGGACUGUUG | – | – | 173 | 204
AAAGAAAAACUAGAGGAUAUCCGAGUGGUAACAUGAGGAUCACCCAUGUGAUGAAAGGAACAUGAGGAGAAGGCUAGAAGAAAAA | – | – | 21.7 | 8.11
AAGCCCUGAGGAUAUCCCAACUCGCACAUGAGGAUCACCCAUGUCCUCCUCUGGGCUUCGGGAGAAGGCAGGUCUC | 43.1 | 114 | – | –
CUGGUUGUCGAGGAUAUGUCCCGGCUCGCUGUCGCAGAAGGCGACACAUGAGGAUCACCCAUGUCGGUUCGCGU | 34.6 | 30.5 | – | –
CGCGCGGUGUAGAAGGGUGACAUGAGGAUCACCCAUGUGCGGAGGCGCCCAUUGACGCCUCCGCCACAGGAUAUACACCACGCC | – | – | 46.8 | 66.9
ACAUGAUAUGUAGGAUAUCACAACAUGAGUUUUAAUAUUGUUAUUUAGGAUUGAGAAGGACAUUUACAUGAGGAUCACCCAUGU | 17.5 | 14.6 | – | –
UGACAUAUAUAGAAGGGUAGUAGGGUUUUACAUGAGGAUCACCCAUGUAUUAUAGGAUAUGUGUAAAGUUAUUAUUAAAGUAAA | 22.5 | 17.2 | – | –
UUAAUUAAUUAAUUCCAGUUUACAUGAGGAUCACCCAUGUAUAAGGAUAUGCAGUGGAAUACACUGCAGAAGGUAUACAUCUGG | 18.4 | 35.8 | – | –
UAAGAUUAUGUAGGAUAUGGUUAUCUAUGUCUAGUUACUAGACAUAGAUAACCAGAAGGACAUGAGGAUCACCCAUGUUGAAUG | 10.3 | 44.4 | – | –
CAGGCGGAGUCAGGAUAUGCACGGUGGACCCAUAACAUGAGGAUCACCCAUGUUACUACGCCUCAGCAGAAGGGACAACCUCCU | – | – | 28.7 | 6.21
UGAGCAUGAGGAUAUACUUGGCGACCGUGAGGUCGAGGUUUACAUGAGGAUCACCCAUGUAGAAGGCAUGUUCU | 18.7 | 52.6 | – | –
UGUGAGAUGAUGUUAGAUAGGAGAACAUGAGGAUCACCCAUGUAGGAUAUUCAAAGACGAAGAUAGAAGAAGGACAUAGGUAUC | 30.3 | 78.2 | – | –
GUCAGCUCGUGAGGAUAUACAACACUGCUUCGGCAGUGUAUUAAGAUCACAUGAGGAUCACCCAUGUAGAAGGCACGAGCUGCU | 12.9 | 276 | – | –
CUGAUGUAAGGAUAUGUGUAGAAAUCAAAUCGGAUAUUCUAACAGAAGGUACAUGAGGAUCACCCAUGUGAGAA | 39.7 | 71.2 | – | –
AACUGACAUGAGGAUCACCCAUGUCAGGAUAUGAUUUGACGAAAUAAAAUAAGUCAUAUCAGAAGGGACAUGGA | 25.9 | 46.9 | – | –
ACACAUGAGGAUCACCCAUGUAGCUGGCGUCUGCGCCAGCCACAGGAUAUACGGCAAAACAAACCGUAGAAGGGUGAUAAACAC | – | – | 80.1 | 31.8
GCCAUCGUAUGAGGAUAUGGCACCGAAACGGUGCCAGAAGGCAUGUCAAUAGACAUGAGGAUCACCCAUGUCUUAUCGAUGGCA | – | – | 19.9 | 18.9
UUGGACGUCGUAGGAUAUGUAGGAUAUUCCUACAUGAGGAUCACCCAUGUUGACAUGGAAUAAGGACAGAAGGACGAUGUCCAU | – | – | 23.4 | 5.28
UGUUACUAGUAAGGAUAUACUUGCAAUAAGCUUGUAGAAGGUACAGUCUUUUGUAUAACAUGUUUACAUGAGGAUCACCCAUGU | – | – | 10.6 | 9.66
UGAUCGAGAGAUCUUAGAUUCUGCAAGGAUAUGCAGGAGUUGCGCUUUACAUGAGGAUCACCCAUGUAGAAGGUGUAGAGUCUA | 6.62 | 8.08 | – | –
GUCAUGUGAGGAUAUGUAUUGCGCAUGCCGAAAACAUGGCGGCAGAAGGCACAUGAGGAUCACCCAUGUGGGUU | 62.7 | 34.4 | – | –
AGGAAGUUAGGAUAUGCUGCUCGUCACUUGCGUGAUGAGUAGCAGAAGGGACAUGAGGAUCACCCAUGUAAAAA | 44.2 | 22.7 | – | –
GGGCUGGUAACAGGAUAUCGUGCCUGGCCGGAUUACAUGAGGAUCACCCAUGUCGUUGGAACCAACGAGAAGGGUUGCCUCCCG | – | – | 199 | 28.7
UUUUUGUGAGGAUAUCAGUAGUAAAUAAAUAAAAUUACUACUGAGAAGGCACAUGAGGAUCACCCAUGUUCCUU | 13.7 | 33.4 | – | –
AAAAAGUGAGGAUAUACAUGAGGAUCACCCAUGUGAAAUCGGAAAAAAAACGAAAAAAGUAGAAGGCACAAAAA | 25.3 | 24.5 | – | –
UAAGUUUUGGUAGGAUAUACUUUAAAUUUCUCUAUCCAUACAUGAGGAUCACCCAUGUUUACAUUGUAGAAGGACCACUAUGUU | 24.6 | 19.7 | – | –
GGUGCGUUUGUGAGGAUAUGCUGGUCCUUGGAUCCGCAGAAGGCACAUGAGGAUCACCCAUGUGGUGUCGUACC | 289 | 40.3 | – | –

Source: the EternaBench riboswitch data
